From ChEMBL document CHEMBL1208665, “Discovery of new 1,3,5-triazine scaffolds with potent activity against Mycobacterium tuberculosis H37Rv” (Eur J Med Chem, 2010)
Converted amounts (≈) assume the structure as drawn.

Legend:
[1] = system: Mycobacterium tuberculosis; experiment: Antimycobacterial activity against Mycobacterium tuberculosis H37Rv […] after 4 weeks; format: functional
How it was run: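 Agar-slant dilution against H37Rv. Compounds from 1.0 mg/mL DMSO stock, two-fold serial dilutions, were incorporated into OADC-supplemented medium (2 mL/tube final) and solidified slanted. Inoculum spread on the surface, incubated 37 °C for 4 weeks. Drug-free tubes served as control. MIC is the lowest concentration giving complete growth inhibition relative to the inoculum used.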

[2] = system: Vero; experiment: (§1) Cytotoxicity against Vero cells after 24 hrs by MTS assay; format: cell-based; details: chlorocebus sabaeus, vero, 24 h
How it was run: (§2)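 VERO cells were seeded at 20,000/well in MEM + 10% FBS with antibiotics and left to adhere overnight at 37 °C, 5% CO₂. Compound dilutions were added in MEM + 10% FBS for 24 h, with DMSO as negative control and a known toxic compound as positive control. Read-out was MTS, 2 h, A490, with DMSO wells taken as 100% survival.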

[3] = Cytotoxicity against mouse BMDM after 48 hrs by MTS assay; format: cell-based; details: for Activity: bmdm, 48 h
How it was run: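 Mouse femur bone marrow was flushed with DMEM + 10% FBS, 15% L-929 conditioned supernatant and non-essential amino acids. Cells were plated at 10⁵/well, medium was changed every 3rd day, and cells were used at day 5. Compounds were added in antibiotic-free FBS-DMEM for 48 h at 37 °C, 5% CO₂. Read-out was MTS, 2 h, A490, with DMSO wells taken as 100% survival.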

[4] = as §1; format: cell-based; details: chlorocebus sabaeus, Vero cells; read-out: MIC; how it was run: as §2

Compound	MIC [1]	further results
CCNC1CN(c2nc(N3CCCCC3)nc(N3CCOC(NCC)C3)n2)CCO1 (stereo not drawn)	> 12.5 µg/mL	–
CN(C)CCNc1nc(NCCN(C)C)nc(N2CCCc3ccccc32)n1	> 12.5 µg/mL	–
CCNc1nc(NCC)nc(N2CCCc3ccccc32)n1	> 12.5 µg/mL	–
CCNc1nc(NCC)nc(N2CCCCC2)n1	> 12.5 µg/mL	–
CC(C)(C)Nc1nc(NC(C)(C)C)nc(N2CCCCC2)n1	> 12.5 µg/mL	–
CCCNC1COCCN1c1nc(Nc2nc(SC)cc(-c3cc(OC)c(OC)c(OC)c3)n2)nc(N2CCOCC2NCCC)n1 (stereo not drawn)	12.5 µg/mL (≈ 18.6 µM)	–
CN(C)CCNc1nc(NCCN(C)C)nc(N2CCCCC2)n1	> 12.5 µg/mL	–
CCN(CC)CCNc1nc(NCCN(CC)CC)nc(N2CCCCC2)n1	> 12.5 µg/mL	–
O=C(NNc1nc(Nc2ccccc2)nc(N2CCCCC2)n1)c1ccncc1	> 12.5 µg/mL	–
O=C(NNc1nc(Nc2ccccc2)nc(Nc2ccccc2)n1)c1ccncc1	> 12.5 µg/mL	–
COc1ccc(-c2cc(SC)nc(Nc3nc(NCCN(C)C)nc(NCCN(C)C)n3)n2)cc1OC	6.25 µg/mL (≈ 11.8 µM)	–
CC(C)(C)Nc1nc(NNC(=O)c2ccncc2)nc(Nc2ccccc2)n1	> 12.5 µg/mL	–
NN(C(=O)c1ccncc1)c1nc(Nc2ccccc2)nc(N(N)C(=O)c2ccncc2)n1	> 12.5 µg/mL	–
CCNC1CN(c2nc(N3CCc4ccccc4C3)nc(N3CCc4ccccc4C3)n2)CCO1 (stereo not drawn)	3.12 µg/mL (≈ 6.62 µM)	Activity [2]: Non-toxic; Activity [3]: Toxic
CN1CCN(c2nc(N3CCc4ccccc4C3)nc(N3CCc4ccccc4C3)n2)CC1	6.25 µg/mL (≈ 14.2 µM)	–
CCCNc1nc(NCCC)nc(N2CCCCC2)n1	12.5 µg/mL (≈ 44.9 µM)	MCC at 24 h [4]: > 12.5 µg/mL; MCC at 48 h ([3]; BMDM (bone marrow-derived macrophages), read-out: MIC): > 12.5 µg/mL
CC(C)Nc1nc(NC(C)C)nc(N2CCCCC2)n1	12.5 µg/mL (≈ 44.9 µM)	–
CCCCNc1nc(NNC(=O)c2ccncc2)nc(N2CCCc3ccccc32)n1	6.25 µg/mL (≈ 14.9 µM)	–
CC(C)(C)Nc1nc(NNC(=O)c2ccncc2)nc(N2CCCc3ccccc32)n1	3.12 µg/mL (≈ 7.46 µM)	–
CC(C)Nc1nc(NNC(=O)c2ccncc2)nc(N2CCCc3ccccc32)n1	3.12 µg/mL (≈ 7.71 µM)	Activity [2]: Non-toxic; Activity [3]: Non-toxic
O=C(NNc1nc(N2CCOCC2)nc(N2CCCc3ccccc32)n1)c1ccncc1	3.12 µg/mL (≈ 7.21 µM)	Activity [2]: Non-toxic; Activity [3]: Non-toxic
O=C(NNc1nc(N2CCCCC2)nc(N2CCc3ccccc3C2)n1)c1ccncc1	3.12 µg/mL (≈ 7.25 µM)	Activity [2]: Non-toxic; Activity [3]: Toxic
CCCCNc1nc(NNC(=O)c2ccncc2)nc(N2CCc3ccccc3C2)n1	3.12 µg/mL (≈ 7.46 µM)	Activity [2]: Non-toxic; Activity [3]: Non-toxic
CC(C)(C)Nc1nc(NNC(=O)c2ccncc2)nc(N2CCc3ccccc3C2)n1	3.12 µg/mL (≈ 7.46 µM)	Activity [2]: Non-toxic; Activity [3]: Toxic
CC(C)Nc1nc(NNC(=O)c2ccncc2)nc(N2CCc3ccccc3C2)n1	3.12 µg/mL (≈ 7.71 µM)	Activity [2]: Non-toxic; Activity [3]: Non-toxic
O=C(NNc1nc(N2CCc3ccccc3C2)nc(N2CCc3ccccc3C2)n1)c1ccncc1	3.12 µg/mL (≈ 6.52 µM)	Activity [2]: Non-toxic; Activity [3]: Toxic

Compound	MIC [1]	further results
O=C(NNc1nc(Nc2ncccn2)nc(N2CCCCC2)n1)c1ccncc1	3.12 µg/mL (≈ 7.95 µM)	Activity [2]: Non-toxic; Activity [3]: Non-toxic
CCCCNc1nc(NNC(=O)c2ccncc2)nc(N2CCCCC2)n1	3.12 µg/mL (≈ 8.42 µM)	Activity [2]: Non-toxic; Activity [3]: Non-toxic
CC(C)(C)Nc1nc(NNC(=O)c2ccncc2)nc(N2CCCCC2)n1	6.25 µg/mL (≈ 16.9 µM)	–
CC(C)Nc1nc(NNC(=O)c2ccncc2)nc(N2CCCCC2)n1	3.12 µg/mL (≈ 8.75 µM)	Activity [2]: Non-toxic; Activity [3]: Non-toxic
O=C(NNc1nc(N2CCCCC2)nc(N2CCCCC2)n1)c1ccncc1	6.25 µg/mL (≈ 16.3 µM)	–
O=C(NNc1nc(Nc2ccccc2)nc(N2CCOCC2)n1)c1ccncc1	1.56 µg/mL (≈ 3.98 µM)	Activity [2]: Non-toxic; Activity [3]: Non-toxic
O=C(NNc1nc(Nc2ccccc2)nc(NC2CCCCC2)n1)c1ccncc1	6.25 µg/mL (≈ 15.5 µM)	–
CCCCNc1nc(NNC(=O)c2ccncc2)nc(Nc2ccccc2)n1	6.25 µg/mL (≈ 16.5 µM)	–
CC(C)Nc1nc(NNC(=O)c2ccncc2)nc(Nc2ccccc2)n1	6.25 µg/mL (≈ 17.2 µM)	–
CCN(CC)CCNc1nc(N)nc(Nc2nc(SC)cc(-c3cc(OC)c(OC)c(OC)c3)n2)n1	> 12.5 µg/mL	–
CCNC1CN(c2nc(Nc3nc(SC)cc(-c4ccc(OC)c(OC)c4)n3)nc(N3CCOC(NCC)C3)n2)CCO1 (stereo not drawn)	> 12.5 µg/mL	–
CCCNC1COCCN1c1nc(Nc2nc(SC)cc(-c3ccc(OC)c(OC)c3)n2)nc(N2CCOCC2NCCC)n1 (stereo not drawn)	> 12.5 µg/mL	–
CCNC1CN(c2cc(-c3cc(OC)c(OC)c(OC)c3)nc(N)n2)CCO1 (stereo not drawn)	> 12.5 µg/mL	–
CCCNC1COCCN1c1cc(-c2cc(OC)c(OC)c(OC)c2)nc(N)n1 (stereo not drawn)	> 12.5 µg/mL	–
CCCCNc1cc(-c2cc(OC)c(OC)c(OC)c2)nc(N)n1	> 12.5 µg/mL	–
CCNC1CN(c2nc(N3CCCc4ccccc43)nc(N3CCCc4ccccc43)n2)CCO1 (stereo not drawn)	> 12.5 µg/mL	–
CCCNC1COCCN1c1nc(N2CCCc3ccccc32)nc(N2CCCc3ccccc32)n1 (stereo not drawn)	> 12.5 µg/mL	–
CC(C)(C)Nc1nc(N2CCCc3ccccc32)nc(N2CCCc3ccccc32)n1	> 12.5 µg/mL	–
CN1CCN(c2nc(N3CCCc4ccccc43)nc(N3CCCc4ccccc43)n2)CC1	> 12.5 µg/mL	–
CCN(CC)CCNc1nc(N2CCCc3ccccc32)nc(N2CCCc3ccccc32)n1	> 12.5 µg/mL	–
c1ccc2c(c1)CCCN2c1nc(N2CCOCC2)nc(N2CCCc3ccccc32)n1	> 12.5 µg/mL	–
CCCNC1COCCN1c1nc(N2CCc3ccccc3C2)nc(N2CCc3ccccc3C2)n1 (stereo not drawn)	> 12.5 µg/mL	–
CC(C)(C)Nc1nc(N2CCc3ccccc3C2)nc(N2CCc3ccccc3C2)n1	> 12.5 µg/mL	–
CCN(CC)CCNc1nc(N2CCc3ccccc3C2)nc(N2CCc3ccccc3C2)n1	> 12.5 µg/mL	–
c1ccc2c(c1)CCN(c1nc(N3CCOCC3)nc(N3CCc4ccccc4C3)n1)C2	> 12.5 µg/mL	–
CCCNc1nc(NCCC)nc(N2CCCc3ccccc32)n1	> 12.5 µg/mL	–

Compound	MIC [1]	further results
CC(C)Nc1nc(NC(C)C)nc(N2CCCc3ccccc32)n1	> 12.5 µg/mL	–
CC(C)(C)Nc1nc(NC(C)(C)C)nc(N2CCCc3ccccc32)n1	> 12.5 µg/mL	–
CCN(CC)CCNc1nc(NCCN(CC)CC)nc(N2CCCc3ccccc32)n1	> 12.5 µg/mL	–
CCN1CCN(c2nc(Nc3nc(SC)cc(-c4ccc(OC)c(OC)c4)n3)nc(N3CCN(CC)CC3)n2)CC1	12.5 µg/mL (≈ 21.5 µM)	–
COc1cc(-c2cc(N3CCN(C)CC3)nc(N)n2)cc(OC)c1OC	> 12.5 µg/mL	–
CCCNc1nc(NCCC)nc(Nc2nc(SC)cc(-c3cc(OC)c(OC)c(OC)c3)n2)n1	> 12.5 µg/mL	–
COc1cc(-c2cc(SC)nc(Nc3nc(N4CCOCC4)nc(N4CCOCC4)n3)n2)cc(OC)c1OC	> 12.5 µg/mL	–
CCCNc1nc(NCCC)nc(Nc2nc(SC)cc(-c3ccc(OC)c(OC)c3)n2)n1	> 12.5 µg/mL	–
COc1cc(-c2cc(N3CCOCC3)nc(N)n2)cc(OC)c1OC	> 12.5 µg/mL	–
CCN1CCN(c2nc(Nc3nc(SC)cc(-c4cc(OC)c(OC)c(OC)c4)n3)nc(N3CCN(CC)CC3)n2)CC1	12.5 µg/mL (≈ 20.5 µM)	–
COc1cc(-c2cc(SC)nc(Nc3nc(N4CCN(C)CC4)nc(N4CCN(C)CC4)n3)n2)cc(OC)c1OC	12.5 µg/mL (≈ 21.5 µM)	–
COc1ccc(-c2cc(SC)nc(Nc3nc(N4CCN(C)CC4)nc(N4CCN(C)CC4)n3)n2)cc1OC	> 12.5 µg/mL	–
CCN(CC)CCNc1nc(NCCN(CC)CC)nc(Nc2nc(SC)cc(-c3ccc(OC)c(OC)c3)n2)n1	6.25 µg/mL (≈ 10.7 µM)	–
COc1ccc(-c2cc(SC)nc(Nc3nc(NC(C)(C)C)nc(NC(C)(C)C)n3)n2)cc1OC	6.25 µg/mL (≈ 12.5 µM)	–
COc1ccc(-c2cc(SC)nc(Nc3nc(N4CCCCC4)nc(N4CCCCC4)n3)n2)cc1OC	> 12.5 µg/mL	–
COc1ccc(-c2cc(SC)nc(Nc3nc(NC(C)C)nc(NC(C)C)n3)n2)cc1OC	12.5 µg/mL (≈ 26.6 µM)	–
COc1cc(-c2cc(SC)nc(Nc3nc(NC(C)C)nc(NC(C)C)n3)n2)cc(OC)c1OC	3.12 µg/mL (≈ 6.23 µM)	Activity [2]: Toxic; Activity [3]: Toxic
COc1ccc(-c2cc(SC)nc(Nc3nc(N4CCOCC4)nc(N4CCOCC4)n3)n2)cc1OC	> 12.5 µg/mL	–
COc1cc(-c2cc(N3CCCCC3)nc(N)n2)cc(OC)c1OC	> 12.5 µg/mL	–
CCN(CC)CCNc1cc(-c2cc(OC)c(OC)c(OC)c2)nc(N)n1	> 12.5 µg/mL	–
COc1cc(-c2cc(SC)nc(Nc3nc(N4CCCCC4)nc(N4CCCCC4)n3)n2)cc(OC)c1OC	6.25 µg/mL (≈ 11.3 µM)	–
CCCCNc1nc(NCCCC)nc(Nc2nc(SC)cc(-c3cc(OC)c(OC)c(OC)c3)n2)n1	> 12.5 µg/mL	–
COc1cc(-c2cc(SC)nc(Nc3nc(NC(C)(C)C)nc(NC(C)(C)C)n3)n2)cc(OC)c1OC	3.12 µg/mL (≈ 5.9 µM)	Activity [2]: Non-toxic; Activity [3]: Toxic
NNC(=O)c1ccncc1 [ISONIAZID]	0.025 µg/mL (≈ 0.182 µM)	Activity [2]: Non-toxic; Activity [3]: Non-toxic
